Data on 5 molecules can be found in ChEMBL document CHEMBL3352478, “Novel benzopsoralen analogues: synthesis, biological activity and molecular docking studies” (2014).

The structures appear in SMILES notation.

As usually defined, the GI50 is the concentration giving 50% growth inhibition. The low end stands for more potent growth inhibition, the high end for less potent growth inhibition.

The test system of one assay is MDA-MB-231. Put plainly: Antiproliferative activity against human MDA-MB-231 cells after 48 hrs by MTS assay. Type of assay: functional. As to conditions: MDA-MB-231, 48 h. The method in brief:
(§1)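 Cells were grown in DMEM with 1% penicillin/streptomycin and FBS (10% for MDA-MB-231, 15% for TCC-SUP). At 1×10^4 cells/mL, cells were exposed for 48 h to five compound concentrations freshly diluted from DMSO stocks (final DMSO <1%). MTS reagent was then added for 2 h at 37 °C, 5% CO2, and absorbance read at 490 nm. Viability was taken as % of control and GI50 read from dose-response curves; 3 independent cultures, 4 wells per concentration.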
On the technique in general: Tetrazolium dyes change colour on reduction, which living cells bring about.

Assay [1] in a line: Antiproliferative activity against human TCCSUP cells after 48 hrs by MTS assay. Type of assay: functional. As to conditions: TCC-SUP. The method, boiled down: as §1

In the case of `Cc1cc(=O)oc2c1ccc1c3ccccc3sc12`, the figures for the 50% growth inhibitory concentration (GI50) (in the assay on MDA-MB-231; in assay [1]) were 49 nM and 253 nM, respectively.
As for `Cc1c(Cl)c(=O)oc2c1ccc1c3ccccc3sc12`, the GI50 in the assay with MDA-MB-231 was found to be 460 nM; in assay [1] it was 311 nM.
Regarding `Cc1c(Cl)c(=O)oc2cc3c(cc12)oc1ccccc13`, the GI50 in the assay on MDA-MB-231 was 82 nM; in assay [1] it was 243 nM.
Take `Cc1c(Cl)c(=O)oc2cc3[nH]c4ccccc4c3cc12`: the GI50 in the assay with MDA-MB-231 amounted to 421 nM; in assay [1] it was 149 nM.
For the molecule `CCOC(=O)/C=C/n1c2ccccc2c2cc(O)ccc21`, the concentration for 50% growth inhibition (GI50) with MDA-MB-231 came to 198 nM; in assay [1], 25 nM.
